# Mdm2 MdmX PPI = human Mdm2/MdmX binding inhibition; SaOS-2 split-luciferase Mdm2/MdmX complementation, luminescence; O15151+Q00987; inhibition, % at 8 µM; AID 485346; 330,000 tested, 3% active;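 active = inhibition of at least 50% at 8 µM in the primary screen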
# Beta apoptosis = blocks beta cell apoptosis; AID 435005; protection from apoptosis, % (test concentration not listed); 300,000 tested, 0.8% active; INS-1E cytokine-induced death, ATP luminescence, 48 h; percent of positive-control rescue, neutral wells zero;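 active = Every replicate reaches about 75%, or at least half do and their mean reaches it too, limit read from the data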;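 also: 0% = cytokine-treated negative control wells and 100% = positive control rescue; higher means more ATP so stronger rescue from cytokine killing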
# CSC inhib = cancer stem cell inhibition; 300,000 tested, 1.1% active; cancer stem cell-like cells viability, luminescence; inhibition, % at 7.5 µM; AID 2717; in the data active = inhibition above about 75%; tested in HMLE shEcad cells
# CHOP UPR activ = activators of apoptotic arm of unfolded protein response (CHOP). CHO-CHOP luciferase reporter, UPR activation, luminescence; percent of tunicamycin response over DMSO baseline. activation, % at 10 µM. 330,000 tested, 0.34% active. AID 449763;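 active = at 10 µM dose, activation of 40% or more, normalized to positive control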;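 also: 100% = tunicamycin at 10 µg/mL and 0% = DMSO alone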
#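 measured by = luciferase luminescence | assay system = CHO-CHOP cells, stable luciferase reporter of PERK-eIF2a-CHOP signalling | amount = 500 reporter cells seeded per well | timing = 6 h compound exposure at 37 °C after overnight seeding | controls = positive tunicamycin 10 µg/mL, negative DMSO alone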
# UPR XBP1 act = adaptive UPR (XBP1) activation; CHO-XBP1 luciferase reporter, IRE1-XBP1 UPR activation, luminescence; percent of tunicamycin response, DMSO as zero; activation, % at 20 µM; 330,000 tested, 0.33% active;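 active = versus positive control, 20 µM dose yields 30% or more activation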;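 also: 100% = tunicamycin at 10 µg/mL and 0% = DMSO only wells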
#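 assay system = CHO-XBP1 luciferase reporter cells | amount = 1000 cells/well | buffer or medium = F12 plus 10% FBS | compound dosing = single point, 20 µM final compound, 1% DMSO | incubation = 16-18 h cell attachment at 37 °C, then 6 h compound exposure | detection = Steady-Glo luminescence read | controls = tunicamycin 10 µg/mL and vehicle-only wells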
# T cruzi inh = blocks replication of Trypanosoma cruzi; T. cruzi beta-gal in NIH3T3, luminescence, 90 h; inhibition, % (test concentration not listed); 300,000 tested, 1.4% active;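 active = mean inhibition across valid replicates above about 55%, limit read from the data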;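 also: signal also drops with host cell toxicity which is not excluded here; 0% = plate median of DMSO wells and 100% = zero luminescence signal; higher percent means less beta-gal luminescence so fewer parasites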
#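 Assay system: NIH/3T3 fibroblasts plus reporter T. cruzi. Amount: NIH/3T3 cells, 5,000 per well. Buffer or medium: DMEM, 2% fetal bovine serum. Doses: compound pinned at 50 nL/well, DMSO. Schedule: ≥90 h infection period, 3 h prior cell attachment. Signal: luminescent β-galactosidase signal after 60 min lysis. Read-out: parasite load inhibition, %.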
# Mdm2-MdmX conf = human Mdm2/MdmX binding inhibition, confirmed | shares compounds with Mdm2 MdmX PPI | luminescent assay | inhibition, % at 8 µM | 10,000 tested, 55% active; in the data active = inhibition above about 40%
# FLuc counter = inhibits full-length luciferase, flagging false Mdm2/MdmX hits; shares compounds with Mdm2 MdmX PPI; 6,200 tested, 77% active; SaOS-2 full-length luciferase counterscreen, luminescence; inhibition, % at 8 µM; AID 504607;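 active = mean inhibition at 8 µM reaching about 37%, which flags the compound as non-specific, limit read from the data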;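 also: p53-null SaOS-2 cells with luciferase driven by a doxycycline-inducible promoter; compound on cells about two nights before reading with doxycycline added after day one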
# Starred values were filed as active, the others as inactive; nt = no result given. Only some compounds are listed: those with a hit (about 5% of all), similar ones and a draw of the others.
SMILES,Mdm2 MdmX PPI,Beta apoptosis,CSC inhib,CHOP UPR activ,UPR XBP1 act,T cruzi inh,Mdm2-MdmX conf,FLuc counter
CSc1ccc(C2c3[nH]c4ccccc4c3CCN2C(=O)c2cc(C)n(C)n2)cc1 (stereo not drawn),-93,3,-8,3,14,53,nt,nt
COc1ccc(C2CC(c3cccs3)=NN2C(=O)CCl)cc1OC (stereo not drawn),99*,-36,72,-8,-9,62*,100*,49*
COc1ccc(C2c3c(ncn(CCCO)c3=N)Oc3ccc4ccccc4c32)cc1OC (stereo not drawn),44,nt,nt,1,0,12,nt,nt
COC(=O)c1ccc(/C=C2/SC(=S)N(CCCC(=O)Nc3ccc(O)cc3)C2=O)cc1,100*,-25,18,-5,-8,9,55*,5
Cc1ccc(S(=O)(=O)N2CCC(C(=O)N3CCC3)CC2)cc1,25,-2,-12,2,-4,1,nt,nt
CC1CCCCN1S(=O)(=O)c1ccc(C(=O)N(CCCN(C)C)c2nc3ccc(Br)cc3s2)cc1 (stereo not drawn),77*,4,23,7,25,26,33,61*
C=CS(=O)(=O)c1ccc(Oc2ccc(S(=O)(=O)C=C)cc2)cc1,100*,106*,-10,-7,-6,51,100*,1
CC(=O)c1ccc(N2CCN(C(=O)c3cc(-c4ccncc4)nc4ccc(Br)cc34)CC2)cc1,58*,7,13,10,-6,52,37,105*
O=c1c(Cl)c(Cl)cnn1Cc1nnc(-c2ccccc2Br)o1,100*,nt,nt,-8,-7,57*,100*,54*
Cc1cc2c3c([nH]c2cc1S(=O)(=O)NCc1ccc(CN2CCCCCC2)o1)CCCC3=O,-11,-4,-22,2,-2,-4,nt,nt
COC(=O)C(COC(=O)c1c(F)cccc1F)NC(=O)c1c(F)cccc1F (stereo not drawn),-13,-12,1,-1,-5,-17,nt,nt
COc1cccc(CNC(=O)C2CCC(CNc3nc(=S)[nH]c4ccccc34)CC2)c1 (stereo not drawn),61*,1,28,0,4,12,-2,nt
COc1cc(C(CCN2CCCCC2)c2c(OC)cc(OC)c3c(-c4ccccc4)cc(=O)oc23)cc(OC)c1OC (stereo not drawn),65*,11,-6,0,14,42,24,nt
C[C@H]1CN([C@@H](C)CO)C(=O)c2cc(NC(=O)C3CCCCC3)ccc2O[C@H]1CN(C)Cc1ccc(-c2ccccc2)cc1,81*,14,29,12,4,nt,23,nt
CN1CCC(=C2c3ccccc3CCc3sccc32)CC1,60*,nt,4,0,-1,25,26,nt
Cc1ccc(C)c(CN2C(=O)c3ccccc3S(=O)c3ccc(C(=O)NCCCN4CCCC4)cc32)c1 (stereo not drawn),51*,2,10,0,1,28,16,nt
COC(=O)c1ccc(C2C(C#N)=C(N)Oc3cc(N)ccc32)cc1 (stereo not drawn),16,-3,1,0,-5,4,nt,nt
COC(=O)C1=C(C(=O)OC)[C@@H]2N(C)c3ccc(OC)cc3[C@@]23C[C@@H](C(=O)OC)N(C(=O)NC2CCCCC2)C3=N1,-11,3,1,1,0,1,nt,nt
COc1ccc(/C=N/N=C2/CC(C)(C)Cc3n[nH]c(=O)cc32)cc1,-7,nt,-3,1,1,-21,nt,nt
CC1=CC(C)(C)Nc2ccc(OC(=O)C(C)N3C(=O)c4ccccc4C3=O)cc21 (stereo not drawn),56*,-24,20,21,-4,-12,22,nt
Cc1cc(NC(=O)c2ccc(Cl)cc2)c(C)cc1O,-23,nt,-5,3,1,-13,nt,nt
COc1ccc2c(c1)CCN1C2CCN2C(=O)CCC21 (stereo not drawn),2,-3,1,-1,0,-7,nt,nt
CN(C)S(=O)(=O)c1ccc(C(=O)Nc2nnc(-c3ccc4c(c3)CCCC4)o2)cc1,60*,15,23,6,-1,46,23,nt
CCOc1ccccc1CN1CCNC(=O)C1CC(=O)NCc1cc(C)n(C)n1 (stereo not drawn),-3,-3,-4,0,-3,-10,nt,nt
Cc1cc(C)c(S(=O)(=O)N2CCN(C(=O)CN3C(=O)NC4(CCCC4)C3=O)CC2)c(C)c1,18,-1,-4,1,-2,0,nt,nt
SMILES,Mdm2 MdmX PPI,Beta apoptosis,CSC inhib,CHOP UPR activ,UPR XBP1 act,T cruzi inh,Mdm2-MdmX conf,FLuc counter
CC(=O)SC1CC2=CC(=O)CCC2(C)C2CCC3(C)C(CCC34CCC(=O)O4)C12 (stereo not drawn),51*,nt,-7,2,-2,15,48*,96*
CC1CCN(S(=O)(=O)c2ccc(NC(=O)c3ccncc3)cc2)CC1,2,13,-1,-3,-3,4,nt,nt
COc1ccc2c(c1)[C@H]1[C@H](CO2)[C@H](c2ccccc2)[C@]2(C)C(=O)N[C@@H](C)C(=O)N12,25,9,10,0,-1,nt,nt,nt
O=C(c1cnn2c(C(F)(F)F)cc(-c3cccs3)nc12)N1CCN(C(c2ccccc2)c2ccccc2)CC1,62*,25,21,4,5,45,59*,68*
Cc1cccc(NS(=O)(=O)c2ccc(-c3cnc(C4CC4)o3)cc2)c1C,85*,nt,nt,1,13,27,66*,76*
CN(N)c1nc(-c2ccccc2)nnc1C(F)(F)F,-3,3,12,-3,-2,0,nt,nt
O=C(O)CC1(CC(=O)Nc2ccc3c(c2)OCCCO3)CCCCC1,25,-3,23,0,-3,nt,nt,nt
CCN1/C(=C/c2ccc3ccccc3[n+]2CC)C=Cc2ccccc21,89*,108*,44,13,16,47,81*,21
COc1ccc(NC(=O)c2cccc(NC(=O)C3C4CC5OC(=O)C3C5C4)c2)c(OC)c1 (stereo not drawn),12,2,-1,-2,-2,4,nt,nt
CCOC(=O)Nc1nc(-c2ccccc2)c(C(=O)c2ccc(Cl)cc2)s1,66*,19,81*,-3,28,22,60*,106*
CCC1CCCCN1S(=O)(=O)c1ccc(C(=O)N(CCCN(C)C)c2nc3cc4c(cc3s2)OCO4)cc1 (stereo not drawn),63*,-5,4,2,0,24,43*,58*
Cc1ccc([N+](=O)[O-])cc1S(=O)(=O)Nc1ccc(C(=O)NCC2CCCO2)cc1 (stereo not drawn),10,2,nt,0,-3,nt,nt,nt
CCOc1ccccc1NC(=O)c1nc(S(=O)(=O)Cc2ccccc2)ncc1Cl,97*,nt,nt,-12,-11,9,97*,0
CCOC(=O)C1CCCN(C(=O)C2CCN(S(=O)(=O)c3ccc4ccccc4c3)CC2)C1 (stereo not drawn),32,-3,-6,1,-3,17,nt,nt
COc1c(Br)cc(Br)cc1C(=O)Nc1ccccc1N1CCCC1,20,-3,24,-1,-5,15,nt,nt
CCN(CC)C(=O)[C@H]1CC(CC(=O)NCCC2=CCCCC2)C(=O)N2CCc3c([nH]c4ccccc34)[C@]12C (stereo partly drawn),1,-3,-5,4,-3,nt,nt,nt

# Source: PubChem
